Assay results from ChEMBL document CHEMBL1148104, “New sugar-mimic alkaloids from the pods of Angylocalyx pynaertii” (J Nat Prod, 2002).

Assays:
[1] = test system: Oryza sativa; assay: Inhibition of rice alpha-glucosidase assessed as glucose release at 1000 uM by Glucose B-test
Outline: (§1)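 Disaccharide substrate suited to each enzyme, at that enzyme's optimum pH. Released D-glucose was measured colorimetrically with the Glucose B-test.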

[2] = Inhibition of yeast alpha-glucosidase assessed as p-nitrophenol release by spectrophotometrically; parameters: species or system Saccharomyces cerevisiae
Outline: (§2)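 Assayed with the appropriate p-nitrophenyl glycoside substrate at each enzyme's optimum pH.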

[3] = target: Lysosomal alpha-glucosidase (Rattus norvegicus) (UniProt Q6P7A9); assay: Inhibition of rat intestinal maltase assessed as glucose release at 1000 uM by Glucose B-test
Outline: (§3)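 Enzyme source was brush border membranes prepared from rat small intestine. Maltase, sucrase and isomaltase activities were read with the matching disaccharide substrate at each enzyme's optimum pH, and liberated D-glucose was quantified colorimetrically by Glucose B-test.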

[4] = target: Sucrase-isomaltase, intestinal (Rattus norvegicus) (UniProt P23739); assay: Inhibition of rat intestinal sucrase assessed as glucose release at 1000 uM by Glucose B-test; outline: as §3
[5] = target: Sucrase-isomaltase, intestinal (Rattus norvegicus) (UniProt P23739); assay: Inhibition of rat intestinal isomaltase assessed as glucose release at 1000 uM by Glucose B-test; outline: as §3
[6] = organism: Rattus norvegicus; assay: Inhibition of rat epididymis alpha-mannosidase assessed as p-nitrophenol release at 1000 uM by spectrophotometrically
[7] = target: T1, Beta-mannosidase (Rattus norvegicus) (UniProt Q4FZV0); assay: Inhibition of rat epididymis beta-mannosidase assessed as p-nitrophenol release at 1000 uM by spectrophotometrically
T1 sequence (whole entry): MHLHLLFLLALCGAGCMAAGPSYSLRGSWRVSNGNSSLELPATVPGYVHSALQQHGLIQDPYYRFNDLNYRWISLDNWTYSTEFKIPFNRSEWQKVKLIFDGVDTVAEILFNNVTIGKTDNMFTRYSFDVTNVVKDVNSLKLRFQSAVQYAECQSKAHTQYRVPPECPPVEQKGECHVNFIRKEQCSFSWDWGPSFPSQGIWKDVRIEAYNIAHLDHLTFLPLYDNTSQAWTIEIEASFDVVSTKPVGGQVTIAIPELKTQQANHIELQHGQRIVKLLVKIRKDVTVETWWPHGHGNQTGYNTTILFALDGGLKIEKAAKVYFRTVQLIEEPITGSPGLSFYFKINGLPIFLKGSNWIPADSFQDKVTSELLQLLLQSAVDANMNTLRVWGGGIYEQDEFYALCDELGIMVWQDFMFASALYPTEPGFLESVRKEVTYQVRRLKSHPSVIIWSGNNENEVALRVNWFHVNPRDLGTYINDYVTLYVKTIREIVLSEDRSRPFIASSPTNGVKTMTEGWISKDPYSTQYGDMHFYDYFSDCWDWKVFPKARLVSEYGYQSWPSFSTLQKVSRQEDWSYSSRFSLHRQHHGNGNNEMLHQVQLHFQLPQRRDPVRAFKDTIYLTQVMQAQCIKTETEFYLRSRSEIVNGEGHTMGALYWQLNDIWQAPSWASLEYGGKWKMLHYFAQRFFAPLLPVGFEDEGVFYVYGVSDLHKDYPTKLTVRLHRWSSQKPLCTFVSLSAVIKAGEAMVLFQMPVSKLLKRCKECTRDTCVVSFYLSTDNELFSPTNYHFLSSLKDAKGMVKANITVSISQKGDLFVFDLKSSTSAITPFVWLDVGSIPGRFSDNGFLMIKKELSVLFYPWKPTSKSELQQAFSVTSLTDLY

[8] = target: Alpha-galactosidase (Coffea arabica) (UniProt Q42656); assay: Inhibition of coffee bean alpha-galactosidase assessed as p-nitrophenol release at 1000 uM by spectrophotometrically; outline: as §2
[9] = target: T2, Beta-galactosidase (Bos taurus, UniProt Q58D55); assay: Inhibition of bovine liver beta-galactosidase assessed as p-nitrophenol release by spectrophotometrically; outline: as §2
T2 sequence (Q58D55 whole entry): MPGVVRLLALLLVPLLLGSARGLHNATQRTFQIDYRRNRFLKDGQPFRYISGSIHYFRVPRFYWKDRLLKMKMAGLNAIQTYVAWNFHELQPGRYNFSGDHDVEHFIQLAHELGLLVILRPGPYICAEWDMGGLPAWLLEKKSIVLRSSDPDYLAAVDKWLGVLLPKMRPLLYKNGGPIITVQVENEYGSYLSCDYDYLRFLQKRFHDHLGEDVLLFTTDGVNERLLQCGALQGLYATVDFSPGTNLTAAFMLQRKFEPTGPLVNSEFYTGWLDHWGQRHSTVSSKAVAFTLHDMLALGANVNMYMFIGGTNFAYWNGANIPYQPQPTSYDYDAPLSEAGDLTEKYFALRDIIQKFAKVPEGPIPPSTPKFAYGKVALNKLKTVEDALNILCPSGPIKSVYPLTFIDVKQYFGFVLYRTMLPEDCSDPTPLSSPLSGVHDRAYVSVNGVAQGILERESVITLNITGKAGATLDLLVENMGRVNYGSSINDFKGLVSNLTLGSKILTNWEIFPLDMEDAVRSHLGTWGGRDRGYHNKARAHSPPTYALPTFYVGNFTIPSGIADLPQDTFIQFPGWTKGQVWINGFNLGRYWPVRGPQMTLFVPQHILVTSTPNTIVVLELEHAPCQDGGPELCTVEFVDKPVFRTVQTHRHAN

[10] = target: T3, Tissue alpha-L-fucosidase (Bos taurus, UniProt Q2KIM0); assay: Inhibition of bovine epididymis alpha-L-fucosidase assessed as p-nitrophenol release by spectrophotometrically; outline: as §2
T3 sequence (Q2KIM0 whole entry): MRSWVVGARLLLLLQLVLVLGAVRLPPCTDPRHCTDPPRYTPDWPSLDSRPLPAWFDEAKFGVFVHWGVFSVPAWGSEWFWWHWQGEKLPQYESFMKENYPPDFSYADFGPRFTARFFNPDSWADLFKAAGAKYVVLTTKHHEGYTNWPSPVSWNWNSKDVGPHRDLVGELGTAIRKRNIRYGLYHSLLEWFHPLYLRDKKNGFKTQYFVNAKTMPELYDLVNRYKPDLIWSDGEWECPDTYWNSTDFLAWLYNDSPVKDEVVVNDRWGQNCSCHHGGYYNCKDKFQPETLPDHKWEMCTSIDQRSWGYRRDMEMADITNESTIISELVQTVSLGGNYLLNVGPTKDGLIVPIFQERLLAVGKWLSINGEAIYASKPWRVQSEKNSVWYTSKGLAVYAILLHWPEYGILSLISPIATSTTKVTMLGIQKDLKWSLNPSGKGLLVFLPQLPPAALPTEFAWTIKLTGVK

[11] = Inhibition of Aspergillus niger amyloglucosidase assessed as glucose release by Glucose B-test; outline: as §1
[12] = target: T4, Uncharacterized protein (Sus scrofa) (UniProt I3LIR5); assay: Inhibition of pig kidney trehalase assessed as p-nitrophenol release at 1000 uM by spectrophotometrically
T4 sequence (whole entry): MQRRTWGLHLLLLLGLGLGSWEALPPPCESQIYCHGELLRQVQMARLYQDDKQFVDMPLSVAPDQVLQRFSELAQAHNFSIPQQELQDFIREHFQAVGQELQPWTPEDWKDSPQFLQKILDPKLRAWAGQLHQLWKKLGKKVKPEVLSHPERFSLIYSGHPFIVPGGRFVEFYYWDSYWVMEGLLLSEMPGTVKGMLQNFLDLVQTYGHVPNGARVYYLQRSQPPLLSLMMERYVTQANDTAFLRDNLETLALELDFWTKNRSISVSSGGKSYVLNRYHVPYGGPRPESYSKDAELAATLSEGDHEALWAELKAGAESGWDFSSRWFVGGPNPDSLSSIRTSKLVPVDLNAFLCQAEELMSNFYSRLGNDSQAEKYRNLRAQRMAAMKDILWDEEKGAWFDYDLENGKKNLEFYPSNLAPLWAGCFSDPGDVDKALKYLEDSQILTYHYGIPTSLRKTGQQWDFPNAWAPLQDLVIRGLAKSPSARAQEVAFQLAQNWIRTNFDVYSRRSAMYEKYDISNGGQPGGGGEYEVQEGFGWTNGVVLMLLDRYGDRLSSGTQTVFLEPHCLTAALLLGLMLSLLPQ

[13] = target: Alpha-glucosidase MAL62 (Saccharomyces cerevisiae, UniProt P07265); assay: Inhibition of yeast maltase alpha-glucosidase assessed as glucose release by Glucose B-test
[14] = Inhibition of yeast isomaltase alpha-glucosidase assessed as glucose release by Glucose B-test
[15] = test system: Saccharomyces cerevisiae; assay: Inhibition of yeast alpha-glucosidase assessed as p-nitrophenol release at 1000 uM by spectrophotometrically; outline: as §2
[16] = target: T5, Beta-galactosidase (Bos taurus) (UniProt Q58D55); assay: Inhibition of bovine liver beta-galactosidase assessed as p-nitrophenol release at 1000 uM by spectrophotometrically; outline: as §2
T5 sequence (whole entry): T2 sequence (Q58D55 whole entry)

[17] = target: T6, Tissue alpha-L-fucosidase (Bos taurus) (UniProt Q2KIM0); assay: Inhibition of bovine epididymis alpha-L-fucosidase assessed as p-nitrophenol release at 1000 uM by spectrophotometrically; outline: as §2
T6 sequence (whole entry): T3 sequence (Q2KIM0 whole entry)

[18] = test system: Aspergillus niger; assay: Inhibition of Aspergillus niger amyloglucosidase assessed as glucose release at 1000 uM by Glucose B-test; outline: as §1
[19] = target: T7, Beta-mannosidase (Rattus norvegicus, UniProt Q4FZV0); assay: Inhibition of rat epididymis beta-mannosidase assessed as p-nitrophenol release by spectrophotometrically
T7 sequence (Q4FZV0 whole entry): T1 sequence (whole entry)

[20] = Inhibition of rice alpha-glucosidase assessed as glucose release by Glucose B-test; parameters: species or system Oryza sativa; outline: as §1

Chain of Alpha-galactosidase (Coffea arabica) (Q42656 16-378 limits assumed): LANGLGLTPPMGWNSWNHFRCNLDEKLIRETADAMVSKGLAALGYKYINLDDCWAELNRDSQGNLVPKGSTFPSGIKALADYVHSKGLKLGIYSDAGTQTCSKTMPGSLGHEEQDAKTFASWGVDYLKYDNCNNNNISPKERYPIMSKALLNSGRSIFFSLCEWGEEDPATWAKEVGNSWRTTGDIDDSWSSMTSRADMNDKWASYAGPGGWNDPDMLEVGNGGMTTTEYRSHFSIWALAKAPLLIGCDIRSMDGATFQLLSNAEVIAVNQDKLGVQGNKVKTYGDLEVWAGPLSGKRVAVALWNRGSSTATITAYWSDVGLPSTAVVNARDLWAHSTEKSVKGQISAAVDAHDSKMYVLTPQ
Chain of Sucrase-isomaltase, intestinal (Rattus norvegicus) (P23739 1-1013 limits assumed): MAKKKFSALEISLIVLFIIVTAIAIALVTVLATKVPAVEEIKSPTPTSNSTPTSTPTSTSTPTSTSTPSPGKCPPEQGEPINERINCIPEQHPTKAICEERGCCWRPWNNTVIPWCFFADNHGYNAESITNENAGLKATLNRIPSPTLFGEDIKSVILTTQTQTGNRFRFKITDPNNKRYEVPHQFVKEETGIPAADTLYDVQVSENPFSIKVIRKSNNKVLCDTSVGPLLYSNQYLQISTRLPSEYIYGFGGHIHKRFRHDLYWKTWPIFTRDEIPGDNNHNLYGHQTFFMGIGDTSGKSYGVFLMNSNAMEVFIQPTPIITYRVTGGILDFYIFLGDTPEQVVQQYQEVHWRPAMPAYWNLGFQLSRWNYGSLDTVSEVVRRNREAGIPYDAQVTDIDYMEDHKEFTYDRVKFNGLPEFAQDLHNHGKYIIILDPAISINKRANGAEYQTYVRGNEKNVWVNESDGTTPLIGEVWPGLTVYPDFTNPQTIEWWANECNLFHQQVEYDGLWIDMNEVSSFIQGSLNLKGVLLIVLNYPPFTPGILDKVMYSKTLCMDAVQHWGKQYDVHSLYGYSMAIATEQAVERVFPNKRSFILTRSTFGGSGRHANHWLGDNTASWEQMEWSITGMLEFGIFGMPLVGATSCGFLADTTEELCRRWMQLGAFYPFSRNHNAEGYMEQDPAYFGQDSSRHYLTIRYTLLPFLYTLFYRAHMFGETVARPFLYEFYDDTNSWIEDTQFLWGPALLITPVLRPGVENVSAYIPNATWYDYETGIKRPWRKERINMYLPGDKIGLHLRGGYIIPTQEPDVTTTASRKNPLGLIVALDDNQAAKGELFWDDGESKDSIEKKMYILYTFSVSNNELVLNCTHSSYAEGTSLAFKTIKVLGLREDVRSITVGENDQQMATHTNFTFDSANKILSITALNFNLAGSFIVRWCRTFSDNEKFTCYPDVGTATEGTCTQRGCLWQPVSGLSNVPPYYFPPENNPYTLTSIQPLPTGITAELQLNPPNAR
Chain of Sucrase-isomaltase, intestinal (Rattus norvegicus) (P23739 1014-1841 limits assumed): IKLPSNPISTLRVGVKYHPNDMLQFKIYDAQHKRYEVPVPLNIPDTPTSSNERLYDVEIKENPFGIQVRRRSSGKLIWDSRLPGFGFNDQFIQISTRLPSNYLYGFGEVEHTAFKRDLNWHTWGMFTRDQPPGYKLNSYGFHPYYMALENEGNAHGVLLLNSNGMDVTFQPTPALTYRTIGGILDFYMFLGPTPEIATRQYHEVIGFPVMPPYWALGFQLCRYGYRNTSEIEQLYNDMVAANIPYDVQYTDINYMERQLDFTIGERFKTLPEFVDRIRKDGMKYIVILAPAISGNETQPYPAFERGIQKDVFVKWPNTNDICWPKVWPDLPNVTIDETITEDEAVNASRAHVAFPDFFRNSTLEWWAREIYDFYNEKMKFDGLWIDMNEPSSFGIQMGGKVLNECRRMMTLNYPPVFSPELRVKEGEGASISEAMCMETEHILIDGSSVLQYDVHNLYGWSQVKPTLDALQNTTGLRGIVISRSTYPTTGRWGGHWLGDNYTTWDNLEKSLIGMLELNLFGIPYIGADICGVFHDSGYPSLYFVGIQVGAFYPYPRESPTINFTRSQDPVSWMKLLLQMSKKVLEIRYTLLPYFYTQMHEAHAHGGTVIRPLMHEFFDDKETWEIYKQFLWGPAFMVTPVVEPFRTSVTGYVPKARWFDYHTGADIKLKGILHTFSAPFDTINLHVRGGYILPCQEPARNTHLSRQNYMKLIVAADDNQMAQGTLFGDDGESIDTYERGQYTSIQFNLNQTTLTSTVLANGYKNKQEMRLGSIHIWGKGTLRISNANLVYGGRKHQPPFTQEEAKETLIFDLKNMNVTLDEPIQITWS
Chain of Lysosomal alpha-glucosidase (Rattus norvegicus) (Q6P7A9 whole entry): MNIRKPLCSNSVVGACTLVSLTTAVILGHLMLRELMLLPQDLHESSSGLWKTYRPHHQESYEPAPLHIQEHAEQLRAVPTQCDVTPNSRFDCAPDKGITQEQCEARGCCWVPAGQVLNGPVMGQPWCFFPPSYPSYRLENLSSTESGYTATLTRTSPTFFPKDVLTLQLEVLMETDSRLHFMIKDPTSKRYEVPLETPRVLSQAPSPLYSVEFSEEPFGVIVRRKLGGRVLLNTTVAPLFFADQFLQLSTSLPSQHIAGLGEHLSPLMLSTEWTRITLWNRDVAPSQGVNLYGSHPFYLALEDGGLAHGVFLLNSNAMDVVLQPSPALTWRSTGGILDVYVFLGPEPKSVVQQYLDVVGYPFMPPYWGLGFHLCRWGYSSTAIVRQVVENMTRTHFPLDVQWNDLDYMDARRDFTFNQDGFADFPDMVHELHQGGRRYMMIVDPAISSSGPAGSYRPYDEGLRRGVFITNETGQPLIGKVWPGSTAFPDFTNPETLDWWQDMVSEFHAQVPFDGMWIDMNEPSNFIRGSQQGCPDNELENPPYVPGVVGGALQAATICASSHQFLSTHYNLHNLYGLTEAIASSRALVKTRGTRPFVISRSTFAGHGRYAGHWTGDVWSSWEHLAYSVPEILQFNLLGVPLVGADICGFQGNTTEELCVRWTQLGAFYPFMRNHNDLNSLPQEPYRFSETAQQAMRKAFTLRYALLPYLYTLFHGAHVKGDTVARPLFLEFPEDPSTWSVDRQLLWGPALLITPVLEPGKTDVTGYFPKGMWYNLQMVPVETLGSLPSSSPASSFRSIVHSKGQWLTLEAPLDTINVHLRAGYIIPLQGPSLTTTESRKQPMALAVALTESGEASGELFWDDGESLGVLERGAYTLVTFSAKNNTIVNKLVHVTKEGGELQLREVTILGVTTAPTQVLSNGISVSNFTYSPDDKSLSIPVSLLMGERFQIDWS
Chain of Alpha-glucosidase MAL62 (P07265 whole entry): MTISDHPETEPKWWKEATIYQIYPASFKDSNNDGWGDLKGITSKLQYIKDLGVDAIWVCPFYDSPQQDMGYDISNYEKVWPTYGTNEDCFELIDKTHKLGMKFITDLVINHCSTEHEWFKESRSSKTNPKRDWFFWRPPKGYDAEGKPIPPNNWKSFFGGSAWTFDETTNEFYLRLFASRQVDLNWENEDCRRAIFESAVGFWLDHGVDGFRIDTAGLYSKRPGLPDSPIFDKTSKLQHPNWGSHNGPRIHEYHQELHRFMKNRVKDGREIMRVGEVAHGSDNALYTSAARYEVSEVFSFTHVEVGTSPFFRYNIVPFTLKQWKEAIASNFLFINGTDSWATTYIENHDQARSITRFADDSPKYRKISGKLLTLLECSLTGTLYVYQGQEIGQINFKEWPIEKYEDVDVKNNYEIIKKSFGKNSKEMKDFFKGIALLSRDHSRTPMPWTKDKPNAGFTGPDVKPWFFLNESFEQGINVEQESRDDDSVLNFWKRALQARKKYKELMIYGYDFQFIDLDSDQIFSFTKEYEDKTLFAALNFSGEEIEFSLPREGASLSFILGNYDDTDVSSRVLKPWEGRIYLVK

For `C[C@H]1N[C@@H](CO)[C@H](O)[C@H]1O`, the inhibition [1] was under 50%, the IC50 [2] was 570 µM and the inhibition [3] was under 50%. The inhibition [4] was under 50%, the inhibition [5] was under 50% and the inhibition [6] was under 50%. For the same compound, the inhibition [7] was under 50%, the inhibition [8] was under 50% and the IC50 [9] was 420 µM. It also gave an IC50 [10] of 1 µM, a Ki [10] of 0.49 µM and an IC50 [11] of 510 µM.

Work on `OCCN1[C@H](CO)[C@@H](O)[C@H](O)[C@H]1CO` yielded an inhibition [12] of under 50%, an IC50 [13] of 260 µM and an IC50 [14] of 240 µM.

In the case of `C[C@@H]1N[C@H](CO)[C@@H](O)[C@H](O)[C@@H]1O`, the Ki [10] is reported as 0.0053 µM.

`OC[C@H]1NC[C@@H](O[C@@H]2O[C@H](CO)[C@@H](O)[C@H](O)[C@H]2O)[C@@H]1O` gave an inhibition [1] of under 50%, an inhibition [15] of under 50% and an inhibition [3] of under 50%. The inhibition [4] was under 50%, the inhibition [5] was under 50% and the inhibition [6] was under 50%. For the same compound, the inhibition [7] was under 50%, the inhibition [8] was under 50% and the inhibition [16] was under 50%. The inhibition [17] was under 50% and the inhibition [18] was under 50%.

In the case of `C[C@H]1N[C@H](CO)[C@@H](O)[C@@H]1O`, the inhibition [1] is reported as under 50%, the IC50 [2] is reported as 270 µM and the inhibition [3] is reported as under 50%. The inhibition [4] was under 50%, the inhibition [5] was under 50% and the inhibition [6] was under 50%. The IC50 [19] was 93 µM, the inhibition [8] was under 50% and the IC50 [9] was 30 µM. The IC50 [10] was 150 µM and the IC50 [11] was 160 µM.

In the case of `OC[C@H]1NC[C@H](O)[C@@H]1O` [IMINORIBITOL], the IC50 [20] is reported as 1000 µM, the IC50 [2] is reported as 230 µM and the inhibition [3] is reported as under 50%. The inhibition [6] was under 50%, the IC50 [19] was 18 µM and the inhibition [8] was under 50%. The IC50 [9] was 380 µM, the inhibition [17] was under 50% and the IC50 [11] was 1000 µM.

In the case of `OC[C@H]1O[C@@H](OC[C@H]2NC[C@@H](O)[C@@H]2O)[C@H](O)[C@@H](O)[C@@H]1O`, the inhibition [1] is reported as under 50%, the inhibition [15] is reported as under 50% and the inhibition [3] is reported as under 50%. For the same compound, the inhibition [4] was under 50%, the inhibition [5] was under 50% and the inhibition [6] was under 50%. For the same compound, the inhibition [7] was under 50%, the inhibition [8] was under 50% and the inhibition [16] was under 50%. For the same compound, the inhibition [17] was under 50% and the inhibition [18] was under 50%.
